From ChEMBL document CHEMBL3822416, “Design, Synthesis, and Structure-Activity Relationship Study of Novel Indole-2-carboxamide Derivatives as Anti-inflammatory Agents for the Treatment of Sepsis” (J Med Chem, 2016)
Calls of active or inactive are those of the source. The calls are words filed in the database; no cut-off is given here.

Assays:
Mus musculus [1] = experiment: Downregulation of TNF-alpha mRNA level in lung of LPS-induced C57BL/6 mouse sepsis model at 10 mg/kg, iv administered 15 mins prior to LPS challenge measured after 6 hrs by RT-qPCR analysis; assay type: functional, organism-based
Procedure, shortened: (§1)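 Male C57BL/6 mice were given 10 mg/kg by tail-vein injection 15 min before 20 mg/kg LPS and killed after 6 h; lungs were harvested. RNA was extracted with TRIZOL and quantified by real-time quantitative PCR as relative mRNA amount.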

RAW264.7 [2] = experiment: Inhibition of LPS-induced IL6 production in mouse RAW264.7 cells preincubated for 30 mins prior to LPS challenge measured after 24 hrs by ELISA; assay type: functional, cell-based; settings: Mus musculus, RAW264.7; read-out: IC50
Procedure, shortened: (§2)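 RAW 264.7 cells (ATCC) were grown in DMEM with 10% FBS and penicillin/streptomycin at 37 °C, 5% CO2. Cells were seeded at 400,000/well and incubated for 24 h, pretreated with compound for 30 min, then given 0.5 µg/mL LPS for 24 h. Medium TNF-α or IL-6 was measured by ELISA and normalized to total protein of viable cell pellets.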

Mus musculus [3] = experiment: Antiinflammatory activity in LPS-induced C57BL/6 mouse sepsis model assessed as inhibition of neutrophils infiltration in lung by measuring MPO activity at 10 mg/kg, iv administered 15 mins prior to LPS challenge measured after 6 hrs in presence of O-dianisidine dihydrochloride relative to control; assay type: functional, organism-based
Procedure, shortened: (§3)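 Mice were given 10 mg/kg iv 15 min before 20 mg/kg LPS or without LPS; saline served as control, and animals were killed 6 h later. Lung supernatants were incubated with 0.01% H2O2 and O-dianisidine dihydrochloride 0.167 mg/mL for 30 min, with absorbance change at 460 nm. One unit degrades 1 µmol peroxide/min at 37 °C; values are expressed as units/g lung.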

Mus musculus [4] = species: Mus musculus; experiment: Acute toxicity in C57BL/6 mouse kidney by hematoxylin and eosin staining-based histopathologiacal analysis; assay type: organism-based; settings: in vivo
Mus musculus [5] = experiment: Downregulation of IL-12 mRNA level in lung of LPS-induced C57BL/6 mouse sepsis model at 10 mg/kg, iv administered 15 mins prior to LPS challenge measured after 6 hrs by RT-qPCR analysis; assay type: functional, organism-based; procedure, shortened: as §1
RAW264.7 [6] = experiment: Inhibition of LPS-induced TNF-alpha production in mouse RAW264.7 cells preincubated for 30 mins prior to LPS challenge measured after 24 hrs by ELISA; assay type: functional, cell-based; settings: Mus musculus, RAW264.7; read-out: IC50; procedure, shortened: as §2
Mus musculus [7] = species: Mus musculus; experiment: Acute toxicity in C57BL/6 mouse heart by hematoxylin and eosin staining-based histopathologiacal analysis; assay type: organism-based; settings: in vivo
Mus musculus [8] = experiment: Downregulation of IL-1beta mRNA level in lung of LPS-induced C57BL/6 mouse sepsis model at 10 mg/kg, iv administered 15 mins prior to LPS challenge measured after 6 hrs by RT-qPCR analysis; assay type: functional, organism-based; procedure, shortened: as §1
Mus musculus [9] = experiment: Antiinflammatory activity in LPS-induced C57BL/6 mouse sepsis model assessed as decrease in pulmonary lobule structural changes at 10 mg/kg, iv administered 15 mins prior to LPS challenge measured after 6 hrs by hematoxylin and eosin staining; assay type: functional, organism-based
Procedure, shortened: (§4)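 Male C57BL/6 mice (18-22 g), randomized into groups. Compound at 10 mg/kg was given by tail-vein injection 15 min before LPS 20 mg/kg; controls received saline. Animals were sacrificed 6 h after LPS. Lung was fixed in 4% paraformaldehyde, paraffin-embedded, cut at 5 µm and H&E stained. A pathologist, blinded, scored alveolar congestion, hemorrhage, neutrophil infiltration and alveolar wall thickness/hyaline membrane.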

Mus musculus [10] = experiment: Decrease in MPO activity in C57BL/6 mouse lung at 10 mg/kg, iv after 6 hrs in presence of O-dianisidine dihydrochloride relative to control; assay type: ADME, organism-based; settings: in vivo; procedure, shortened: as §3
Mus musculus [11] = experiment: Downregulation of IL-6 mRNA level in lung of LPS-induced C57BL/6 mouse sepsis model at 10 mg/kg, iv administered 15 mins prior to LPS challenge measured after 6 hrs by RT-qPCR analysis; assay type: functional, organism-based; procedure, shortened: as §1
Mus musculus [12] = species: Mus musculus; experiment: Acute toxicity in C57BL/6 mouse liver by hematoxylin and eosin staining-based histopathologiacal analysis; assay type: organism-based; settings: in vivo
Mus musculus [13] = experiment: Downregulation of COX2 mRNA level in lung of LPS-induced C57BL/6 mouse sepsis model at 10 mg/kg, iv administered 15 mins prior to LPS challenge measured after 6 hrs by RT-qPCR analysis; assay type: functional, organism-based; procedure, shortened: as §1
Mus musculus [14] = experiment: Toxicity in C57BL/6 mouse assessed as change in body weight at 20 mg/kg, iv administered for 7 days measured every 24 hrs of compound dosing relative to control; assay type: organism-based; settings: in vivo
Mus musculus [15] = experiment: Antiinflammatory activity in LPS-induced C57BL/6 mouse sepsis model assessed as reduction in airspace inflammation in lung at 10 mg/kg, iv administered 15 mins prior to LPS challenge measured after 6 hrs by hematoxylin and eosin staining; assay type: functional, organism-based; procedure, shortened: as §4
Mus musculus [16] = experiment: Downregulation of IL-33 mRNA level in lung of LPS-induced C57BL/6 mouse sepsis model at 10 mg/kg, iv administered 15 mins prior to LPS challenge measured after 6 hrs by RT-qPCR analysis; assay type: functional, organism-based; procedure, shortened: as §1
Mus musculus [17] = experiment: Antiinflammatory activity in LPS-induced C57BL/6 mouse sepsis model assessed as suppression of TNF-alpha release in serum at 10 mg/kg, iv administered 15 mins prior to LPS challenge measured after 6 hrs relative to control; assay type: functional, organism-based
Procedure, shortened: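 Male C57BL/6 mice, 18-22 g, were injected via tail vein with 10 mg/kg 15 min before 20 mg/kg LPS; controls received saline. Blood was taken with a heparinized syringe 6 h after LPS under anesthesia. Serum TNF-α was measured by ELISA (pg/mL).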

Mus musculus [18] = experiment: Antiinflammatory activity in LPS-induced C57BL/6 mouse sepsis model assessed as inhibition of macrophage infiltration in lung at 10 mg/kg, iv administered 15 mins prior to LPS challenge measured after 6 hrs by F4/80 and hematoxylin-staining based microscopy; assay type: functional, organism-based
Procedure, shortened: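 C57BL/6 males were dosed with 10 mg/kg iv (tail vein) 15 min before 20 mg/kg LPS and sacrificed 6 h later. Paraffin lung sections had antigen retrieval by pressure cooker in 10 mM citrate pH 6.5, then H2O2, 5% BSA block, anti-F4/80 overnight at 4 °C, HRP secondary, DAB and hematoxylin counterstain. The % F4/80-positive cells was counted in 10 random 200× fields per section.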

| SMILES | Activity (Mus musculus [1]) | IC50 (RAW264.7 [2]) | inhibition (Mus musculus [3]) | Activity (Mus musculus [4]) | Activity (Mus musculus [5]) | IC50 (RAW264.7 [6]) | Activity (Mus musculus [7]) | Activity (Mus musculus [8]) | Activity (Mus musculus [9]) | Activity (Mus musculus [10]) | Activity (Mus musculus [11]) | Activity (Mus musculus [12]) | Activity (Mus musculus [13]) | Activity (Mus musculus [14]) | Activity (Mus musculus [15]) | Activity (Mus musculus [16]) | Activity (Mus musculus [17]) | inhibition (Mus musculus [18]) |
| --- | --- | --- | --- | --- | --- | --- | --- | --- | --- | --- | --- | --- | --- | --- | --- | --- | --- | --- |
| CN1CCN(c2ccc(NC(=O)c3cc4cc(NC(=O)N(C)C)ccc4n3Cc3ccc(C(F)(F)F)cc3)cc2)CC1 | Active | 1.24 µM | Active | Non-toxic | Active | 2.67 µM | Non-toxic | Active | Active | Non-toxic | Active | Non-toxic | Active | Non-toxic | Active | Active | Active | Active |
| CN1CCN(c2ccc(NC(=O)c3cc4cc(NC(=O)c5ccco5)ccc4n3Cc3ccc(C(F)(F)F)cc3)cc2)CC1 | Active | 2.9 µM | Active | Non-toxic | Active | 2.66 µM | Non-toxic | Active | Active | Non-toxic | Active | Non-toxic | Active | Non-toxic | Active | Active | Active | Active |
